Holding throughout (format): functional
Test [1] has as its system Pseudomonas aeruginosa. Nature of the test: Antibacterial activity against Pseudomonas aeruginosa isolated from wound infection of patient by Etest.
Test [2] concerns Pseudomonas aeruginosa. The test is described as follows: Antibacterial activity against Pseudomonas aeruginosa PAO1 by Etest.
For test [3], the system named is Pseudomonas aeruginosa. Nature of the test: Antibacterial activity against Pseudomonas aeruginosa PAO1 harboring Pseudomonas aeruginosa plasmid DNA isolated from wound infection of patient by Etest.
Test [4] concerns Pseudomonas aeruginosa. The test is described as follows: Antibacterial activity against Pseudomonas aeruginosa PAO1 harboring Pseudomonas aeruginosa plasmid DNA lung biopsy specimen of patient by Etest.
The subject of test [5] is Pseudomonas aeruginosa. Nature of the test: Antibacterial activity against Pseudomonas aeruginosa isolated from lung biopsy specimen of patient by Etest.
The test system of test [6] is Pseudomonas aeruginosa. Nature of the test: Antibacterial activity against Pseudomonas aeruginosa PAO1 by CLSI broth microdilution method. The essentials: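 MIC by standard CLSI broth microdilution, tested with carbenicillin, ceftazidime, and ceftazidime plus clavulanate at 4 μg/ml. P. aeruginosa PAO1 was the recipient strain, with transformants produced by electroporation and selected on LB agar with 20 μg/ml ceftazidime.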
(In general: In broth dilution the organism is exposed to a series of concentrations in liquid medium.)

The subject of test [7] is Pseudomonas aeruginosa. The test is described as follows: Antibacterial activity against Pseudomonas aeruginosa isolated from lung biopsy specimen of patient by CLSI broth microdilution method. The method, boiled down:
(§1)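 CLSI standard broth microdilution MICs were determined for carbenicillin, ceftazidime, and ceftazidime plus clavulanate held at a fixed 4 μg/ml.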

The test system of test [8] is Pseudomonas aeruginosa. The test is described as follows: Antibacterial activity against Pseudomonas aeruginosa PAO1 harboring cloned pUCPOXA-2 by CLSI broth microdilution method. The essentials: as §1
Test [9] deals with Pseudomonas aeruginosa. Nature of the test: Antibacterial activity against Pseudomonas aeruginosa PAO1 harboring cloned pUCPOXA-161 by CLSI broth microdilution method. The essentials:
as §1

Test [10] deals with Pseudomonas aeruginosa. Nature of the test: Antibacterial activity against Pseudomonas aeruginosa isolated from wound infection of patient by CLSI broth microdilution method. The essentials:
as §1

Test [11] concerns Pseudomonas aeruginosa. Nature of the test: Antibacterial activity against Pseudomonas aeruginosa PAO1 harboring Pseudomonas aeruginosa plasmid DNA isolated from wound infection of patient by CLSI broth microdilution method. The method, boiled down:
(§2)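 Plasmid DNA from the clinical isolate was electroporated into PAO1, and transformants were selected on LB agar with 20 μg/ml ceftazidime. Transformants were confirmed by double-disk synergy test and PCR. CLSI broth microdilution MICs were determined for carbenicillin, ceftazidime, and ceftazidime plus fixed 4 μg/ml clavulanate.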

In test [12] the test system is Pseudomonas aeruginosa. The test is described as follows: Antibacterial activity against Pseudomonas aeruginosa PAO1 harboring Pseudomonas aeruginosa plasmid DNA lung biopsy specimen of patient by CLSI broth microdilution method. The method, boiled down:
as §2

Test [13] concerns Pseudomonas aeruginosa. Nature of the test: Antibacterial activity against Pseudomonas aeruginosa PAO1 harboring cloned pUCPOXA-161 by Etest.
The subject of test [14] is Pseudomonas aeruginosa. Nature of the test: Antibacterial activity against Pseudomonas aeruginosa PAO1 harboring cloned pUCPOXA-2 by Etest.

Values after ≈ are worked out from the molar mass of the structure shown.

What is called MIC is the lowest concentration that inhibits growth of the organism. Higher therefore signals a need for much substance. For `CO/N=C(\C(=O)N[C@@H]1C(=O)N2C(C(=O)[O-])=C(C[N+]3(C)CCCC3)CS[C@H]12)c1csc(N)n1`, the MIC in the test on Pseudomonas aeruginosa [1] was 16 µg/mL (≈ 33.3 µM); with Pseudomonas aeruginosa [2] it was 1 µg/mL (≈ 2.08 µM); in the test with Pseudomonas aeruginosa [3], 8 µg/mL (≈ 16.6 µM); against Pseudomonas aeruginosa [4], 8 µg/mL (≈ 16.6 µM); with Pseudomonas aeruginosa [5], 12 µg/mL (≈ 25 µM).
Take `NCC[C@H](O)C(=O)N[C@@H]1C[C@H](N)[C@@H](O[C@H]2O[C@H](CN)[C@@H](O)[C@H](O)[C@H]2O)[C@H](O)[C@H]1O[C@H]1O[C@H](CO)[C@@H](O)[C@H](N)[C@H]1O` [AMIKACIN]: the MIC was 32 µg/mL (≈ 54.6 µM) against Pseudomonas aeruginosa [1]; 3 µg/mL (≈ 5.12 µM) against Pseudomonas aeruginosa [2]; 12 µg/mL (≈ 20.5 µM) with Pseudomonas aeruginosa [3]; 12 µg/mL (≈ 20.5 µM) against Pseudomonas aeruginosa [4]; 64 µg/mL (≈ 109 µM) in the test on Pseudomonas aeruginosa [5].
`CC1(C)S[C@@H]2[C@H](NC(=O)C(C(=O)O)c3ccccc3)C(=O)N2[C@H]1C(=O)O` (stereo not given in full) [CARBENICILLIN]: the MIC against Pseudomonas aeruginosa [6] is 32 µg/mL (≈ 84.6 µM); with Pseudomonas aeruginosa [7], 128 µg/mL (≈ 338 µM); in the test on Pseudomonas aeruginosa [8] it was more than 256 µg/mL; in the test with Pseudomonas aeruginosa [9] it was 128 µg/mL (≈ 338 µM); in the test on Pseudomonas aeruginosa [10], 128 µg/mL (≈ 338 µM); in the test on Pseudomonas aeruginosa [11], 128 µg/mL (≈ 338 µM). This compound also displayed a minimum inhibitory concentration (MIC) in the test with Pseudomonas aeruginosa [12] of 128 µg/mL (≈ 338 µM).
As to `CC(C)(O/N=C(\C(=O)N[C@@H]1C(=O)N2C(C(=O)[O-])=C(C[n+]3ccccc3)CS[C@H]12)c1csc(N)n1)C(=O)O` [CEFTAZIDIME], the MIC in the test on Pseudomonas aeruginosa [6] is 2 µg/mL (≈ 3.66 µM); in the test on Pseudomonas aeruginosa [7], more than 256 µg/mL; against Pseudomonas aeruginosa [8] it was 8 µg/mL (≈ 14.6 µM); against Pseudomonas aeruginosa [9], 64 µg/mL (≈ 117 µM); in the test on Pseudomonas aeruginosa [10], more than 256 µg/mL; against Pseudomonas aeruginosa [11] it was 128 µg/mL (≈ 234 µM). The compound also displayed an MIC against Pseudomonas aeruginosa [12] of 128 µg/mL (≈ 234 µM).
Consider `C[C@@H](O)[C@H]1C(=O)N2C(C(=O)O)=C(SCCNC=N)C[C@H]12` [IMIPENEM ANHYDROUS], for which the MIC with Pseudomonas aeruginosa [1] was 16 µg/mL (≈ 53.4 µM); against Pseudomonas aeruginosa [2], 1.5 µg/mL (≈ 5.01 µM); with Pseudomonas aeruginosa [13] it was 1.5 µg/mL (≈ 5.01 µM); with Pseudomonas aeruginosa [3], 1 µg/mL (≈ 3.34 µM); with Pseudomonas aeruginosa [4] it was 1 µg/mL (≈ 3.34 µM); against Pseudomonas aeruginosa [14] it was 1.5 µg/mL (≈ 5.01 µM). The compound further yielded an MIC in the test with Pseudomonas aeruginosa [5] of 32 µg/mL (≈ 107 µM).
In the case of `C[C@@H](O)[C@H]1C(=O)N2C(C(=O)O)=C(S[C@@H]3CN[C@H](C(=O)N(C)C)C3)[C@H](C)[C@H]12` [MEROPENEM], the MIC with Pseudomonas aeruginosa [1] is 6 µg/mL (≈ 15.6 µM); in the test on Pseudomonas aeruginosa [2], 0.38 µg/mL (≈ 0.991 µM); against Pseudomonas aeruginosa [13], 0.5 µg/mL (≈ 1.3 µM); against Pseudomonas aeruginosa [3], 0.75 µg/mL (≈ 1.96 µM); with Pseudomonas aeruginosa [4] it was 0.75 µg/mL (≈ 1.96 µM); with Pseudomonas aeruginosa [14] it was 0.38 µg/mL (≈ 0.991 µM). The compound further displayed an MIC with Pseudomonas aeruginosa [5] of 8 µg/mL (≈ 20.9 µM).
Regarding `CCN1CCN(C(=O)N[C@@H](C(=O)N[C@@H]2C(=O)N3[C@@H]2SC(C)(C)[C@@H]3C(=O)O)c2ccccc2)C(=O)C1=O` [PIPERACILLIN], the MIC against Pseudomonas aeruginosa [1] was determined as 24 µg/mL (≈ 46.4 µM); with Pseudomonas aeruginosa [2], 2 µg/mL (≈ 3.86 µM); with Pseudomonas aeruginosa [13], 24 µg/mL (≈ 46.4 µM); in the test on Pseudomonas aeruginosa [3] it was 16 µg/mL (≈ 30.9 µM); in the test on Pseudomonas aeruginosa [4], 32 µg/mL (≈ 61.8 µM); with Pseudomonas aeruginosa [14], 48 µg/mL (≈ 92.7 µM). The MIC against Pseudomonas aeruginosa [5] came to 24 µg/mL (≈ 46.4 µM).
As for `NC[C@H]1O[C@H](O[C@H]2[C@H](O)[C@@H](O[C@H]3O[C@H](CO)[C@@H](O)[C@H](N)[C@H]3O)[C@H](N)C[C@@H]2N)[C@H](N)C[C@@H]1O` [TOBRAMYCIN], the MIC with Pseudomonas aeruginosa [1] was found to be 48 µg/mL (≈ 103 µM); in the test on Pseudomonas aeruginosa [2], 1 µg/mL (≈ 2.14 µM); in the test with Pseudomonas aeruginosa [3], 12 µg/mL (≈ 25.7 µM); against Pseudomonas aeruginosa [4] it was 12 µg/mL (≈ 25.7 µM); with Pseudomonas aeruginosa [5], 64 µg/mL (≈ 137 µM).
Take COLISTIN: the MIC in the test with Pseudomonas aeruginosa [1], against Pseudomonas aeruginosa [2], with Pseudomonas aeruginosa [3], against Pseudomonas aeruginosa [4] and in the test with Pseudomonas aeruginosa [5] was 2 µg/mL each time.
Consider GENTAMICIN, for which the MIC against Pseudomonas aeruginosa [1] amounted to 32 µg/mL; against Pseudomonas aeruginosa [2] it was 2 µg/mL; in the test with Pseudomonas aeruginosa [3], 12 µg/mL; with Pseudomonas aeruginosa [4], 8 µg/mL; against Pseudomonas aeruginosa [5], 64 µg/mL.

The values above are taken from ChEMBL document CHEMBL1649281, “Detection of the novel extended-spectrum beta-lactamase OXA-161 from a plasmid-located integron in Pseudomonas aeruginosa clinical isolates from Spain” (2009).
